Published values pooled from the literature.
gag-pol reverse transcriptase: Gag-Pol polyprotein, reverse transcriptase (gag-pol, Human immunodeficiency virus 1, UniProt P03366)
gyrA: DNA gyrase subunit A (gyrA, Escherichia coli K-12, UniProt P0AES4)
EP300: Histone acetyltransferase p300 (EP300, Homo sapiens, UniProt Q09472)

| SMILES | target | read-out | action | technique | pH | notes | IC50 |
| --- | --- | --- | --- | --- | --- | --- | --- |
| Cc1cc(C)cc(S(=O)(=O)c2c(C(=O)NCCCCNS(=O)(=O)c3ccccc3)[nH]c3ccc(Cl)cc23)c1 | gag-pol reverse transcriptase | enzyme activity | inhibitor | ELISA |  |  | 130 nM |
| N#Cc1ccc(Nc2nc(N)cc(Oc3ccc(-c4ccccc4)cc3)n2)cc1 | gag-pol reverse transcriptase | enzyme activity | inhibitor |  |  |  | 570 nM |
| Cc1cc(C)cc(S(=O)(=O)c2c(C(=O)NCCNS(=O)(=O)c3cccc(F)c3)[nH]c3ccc(Cl)cc23)c1 | gag-pol reverse transcriptase | enzyme activity | inhibitor | ELISA |  |  | 83 nM |
| CCN1CCN(Cc2ccc(C(=O)Nc3ccc(C)c(Oc4ccc5c(c4)CC(=O)N5)c3)cc2C(F)(F)F)CC1 | Tyrosine-protein kinase ABL1 (ABL1, Homo sapiens, UniProt P00519) | enzyme activity | inhibitor |  |  |  | 1810 nM |
| COc1c(C(=O)Nc2ccc(C(=O)O)cc2)ccc2nc(-c3cc(NC(=O)C(CC(N)=O)NC(=O)c4ccc(NC(=O)c5ccc(C#N)cc5)cc4)cn3C)[nH]c12 (stereo not drawn) | gyrA | enzyme activity | inhibitor |  |  |  | 10900 nM |
| C[C@H]1Oc2cc(cnc2N)-c2c(nn(C)c2C#N)CN(C)C(=O)c2ccc(F)cc21 | Protein-tyrosine kinase 2-beta (PTK2B, Homo sapiens, UniProt Q14289) | enzyme activity | inhibitor | radiometric |  |  | 5.9 nM |
| N#Cc1ccc(Nc2nc(N)cc(Oc3ccc(-c4ccc(C#N)cc4)c(C(F)(F)F)c3)n2)cc1 | gag-pol reverse transcriptase | enzyme activity | inhibitor |  |  |  | 90 nM |
| CC(C)Oc1c(NC(=O)c2ccc(NC(=O)[C@H](CC(N)=O)NC(=O)c3ccc(NC(=O)c4cc(C#N)cn4C)cc3)cc2)ccc(C(=O)Nc2ccc(C(=O)O)cc2)c1O | gyrA | enzyme activity | inhibitor |  |  |  | 700 nM |
| Cc1cc(C)cc(S(=O)(=O)c2c(C(=O)NCCCNS(=O)(=O)c3cccnc3)[nH]c3ccc(Cl)cc23)c1 | gag-pol reverse transcriptase | enzyme activity | inhibitor | ELISA |  |  | 41 nM |
| COc1ccc(-c2oc3ncnc(NCc4ccccc4)c3c2-c2ccc(OC)cc2)cc1 | Receptor tyrosine-protein kinase erbB-2 (ERBB2, Homo sapiens, UniProt P04626, D769Y) | enzyme activity | inhibitor | radiometric |  |  | 790 nM |
| CC(C)Oc1c(NC(=O)c2ccc(NC(=O)[C@H](CC(N)=O)NC(=O)c3ccc(NC(=O)c4ccc(C#N)cc4)cc3)cc2)ccc(C(=O)O)c1O | gyrA | enzyme activity | inhibitor |  |  |  | 9400 nM |
| N#Cc1ccc(Nc2nc(N)cc(Oc3ccc(-c4ccc(C#N)cc4)cc3Cl)n2)cc1 | gag-pol reverse transcriptase | enzyme activity | inhibitor |  |  |  | 30 nM |
| COc1ccc2c(Oc3ccc4c(C(=O)Nc5ccccc5N)cccc4c3)ccnc2c1 | Insulin-like growth factor 1 receptor (IGF1R, Homo sapiens, UniProt P08069) | enzyme activity | inhibitor |  |  |  | > 500 nM |
| Cc1cc(C)cc(S(=O)(=O)c2c(C(=O)NCCCCCNS(=O)(=O)c3ccc(C#N)cc3)[nH]c3ccc(Cl)cc23)c1 | gag-pol reverse transcriptase | enzyme activity | inhibitor | ELISA |  |  | 160 nM |
| C(/C=C/c1sc2c3ccccc3ccc2[n+]1CCCc1ccccc1)=C1/Sc2c(ccc3ccccc23)N1CCCc1ccccc1 | Protein arginine N-methyltransferase 6 (PRMT6, Homo sapiens, UniProt Q96LA8) | enzyme activity | inhibitor | radiometric |  |  | 1500 nM |
| CC(C)COc1c(NC(=O)c2ccc(NC(=O)[C@H](CC(N)=O)NC(=O)c3ccc(NC(=O)c4ccc([N+](=O)[O-])cc4)cc3)cc2)ccc(C(=O)Nc2ccc(C(=O)O)cc2)c1O | gyrA | enzyme activity | inhibitor |  |  |  | 900 nM |
| CCOC(=O)N1CCC(CN(Cc2ccc(Cl)cc2)Cc2ccc([N+](=O)[O-])s2)C1 (stereo not drawn) | Oxysterols receptor LXR-alpha (NR1H3, Homo sapiens, UniProt Q13133) | ligand displacement |  | radioligand |  |  | 13000 nM |
| Cc1cc(C)cc(S(=O)(=O)c2c(C(=O)NCCCCNS(=O)(=O)c3ccc(F)cc3)[nH]c3ccc(Cl)cc23)c1 | gag-pol reverse transcriptase | enzyme activity | inhibitor | ELISA |  |  | 150 nM |

| SMILES | target | read-out | action | technique | pH | notes | IC50 |
| --- | --- | --- | --- | --- | --- | --- | --- |
| CC(C)Oc1c(NC(=O)c2ccc(NC(=O)[C@H](CC(N)=O)NC(=O)c3ccc(NC(=O)c4ccc(C#N)c(Cl)c4)cc3)cc2)ccc(C(=O)Nc2ccc(C(=O)O)cc2)c1O | gyrA | enzyme activity | inhibitor |  |  |  | 100 nM |
| N#Cc1ccc(Nc2nc(N)cc(Oc3ccc(-c4ccc(C#N)c(C#N)c4)cc3)n2)cc1 | gag-pol reverse transcriptase | enzyme activity | inhibitor |  |  |  | 770 nM |
| COc1ccc(S(=O)(=O)ON=C2C=C(C)C(=O)C(C)=C2)cc1 | EP300 | enzyme activity | inhibitor | fluorescence |  |  | 1980 nM |
| N#Cc1ccc(Nc2nc(N)cc(Oc3ccc(-c4ccc(C#N)c(F)c4)cc3F)n2)cc1 | gag-pol reverse transcriptase | enzyme activity | inhibitor |  |  |  | 70 nM |
| CCCC(CCC)C(=O)O | Aldo-keto reductase family 1 member A1 (AKR1A1, Homo sapiens, UniProt P14550) | enzyme activity | inhibitor | absorbance | pH 6.2 |  | 53200 nM |
| CC(C)Oc1c(NC(=O)c2ccc(NC(=O)[C@H](CC(N)=O)NC(=O)c3ccc(NC(=O)c4ccc(C#N)s4)cc3)cc2)ccc(C(=O)Nc2ccc(C(=O)O)cc2)c1O | gyrA | enzyme activity | inhibitor |  |  |  | 500 nM |
| CN1CCN(c2ccc(Nc3ncc4cc(C#N)c(=O)n(C5CCCC5)c4n3)cc2)CC1 | Serine/threonine-protein kinase WNK2 (WNK2, Homo sapiens, UniProt Q9Y3S1) | enzyme activity | inhibitor |  |  |  | > 10000 nM |
| Cc1cc(C)cc(S(=O)(=O)c2c(C(=O)NCCCCNS(=O)(=O)c3cccs3)[nH]c3ccc(Cl)cc23)c1 | gag-pol reverse transcriptase | enzyme activity | inhibitor | ELISA |  |  | 190 nM |
| CC(C)Oc1c(NC(=O)c2ccc(NC(=O)[C@H](CC(N)=O)NC(=O)c3ccc(NC(=O)c4cccc([N+](=O)[O-])c4)cc3)cc2)ccc(C(=O)Nc2ccc(C(=O)O)cc2)c1O | gyrA | enzyme activity | inhibitor |  |  |  | 2200 nM |
| N#Cc1ccc(Nc2nc(N)cc(Oc3ccc(-c4ccc(C#N)cc4)cc3C(F)(F)F)n2)cc1 | gag-pol reverse transcriptase | enzyme activity | inhibitor |  |  |  | 70 nM |
| COc1ccc(S(=O)(=O)NCCCCCNC(=O)c2[nH]c3ccc(Cl)cc3c2S(=O)(=O)c2cc(C)cc(C)c2)cc1 | gag-pol reverse transcriptase | enzyme activity | inhibitor | ELISA |  |  | 160 nM |
| N#C/C(=C\c1cccn1S(=O)(=O)c1ccccc1)S(=O)(=O)c1ccccc1 | Protein phosphatase methylesterase 1 (Homo sapiens, UniProt Q9Y570) | enzyme activity | inhibitor |  |  |  | > 20000 nM |
| N=C(N)NC(=O)c1nc(Cl)c(N)nc1N | delm-1 (Caenorhabditis elegans, UniProt O45402) | ion current |  | two-electrode voltage clamp |  | oocytes | 120000 nM |
| CCOCc1nc(O)c(-c2nnc(Cc3ccc(Cl)cn3)o2)c(O)c1-c1c(OC)cccc1OC | Alpha-2A adrenergic receptor (ADRA2A, Homo sapiens, UniProt P08913) | ligand displacement |  | radioligand |  |  | > 30000 nM |
| CC(C)Oc1c(NC(=O)c2ccc(NC(=O)[C@H](CC(N)=O)NC(=O)c3ccc(NC(=O)CCc4ccc(C#N)cc4)cc3)cc2)ccc(C(=O)Nc2ccc(C(=O)O)cc2)c1O | gyrA | enzyme activity | inhibitor |  |  |  | 1000 nM |
| CCCCCCCCCCCCCCCc1cccc(O)c1C(=O)O | EP300 | enzyme activity | inhibitor | radiometric |  |  | > 200000 nM |
| Cc1ccc(S(=O)(=O)NCCNC(=O)c2[nH]c3ccc(Cl)cc3c2S(=O)(=O)c2cc(C)cc(C)c2)cc1 | gag-pol reverse transcriptase | enzyme activity | inhibitor | ELISA |  |  | 75 nM |
| N#Cc1ccc(Nc2nc(N)cc(Oc3ccc(-c4ccc(C#N)cc4)cc3C#N)n2)cc1 | gag-pol reverse transcriptase | enzyme activity | inhibitor |  |  |  | 30 nM |
